{
  "source": "paper PMC2836884",
  "about": "(Journal of Acquired Immune Deficiency Syndromes (1999), 2009)",
  "key": {"[1]": {"format": "in vivo, human", "how_it_was_run": "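HIV-1–infected patients aged 9–18 y, Tanner-stratified; one oral-solution dose of 8 mg/kg (max 600 mg) with water, fasted from 1 h before to 2 h after. Heparinised plasma sampled at 0–8 h (10 points) and assayed by reversed-phase HPLC-UV. Per-subject 1-compartment zero-order-absorption fit by weighted least squares gave kel and CL/F; Tmax by inspection; AUC 0–8 h.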"}, "[2]": {"settings": "adults, cited from earlier work"}, "[3]": {"settings": "children receiving 8 mg/kg, primarily prepubescent; Jullien et al; cited from earlier work"}, "[4]": {"settings": "children n = 22 (3 mo to 13 yrs), cited from earlier work"}, "[5]": {"settings": "in vivo, cited from earlier work"}, "cytochrome P450 system": {"system": "cytochrome P450 system", "settings": "cited from earlier work"}, "[6]": {"settings": "in vivo, po; cited from earlier work"}, "[7]": {"settings": "adults receiving 600 mg (approximately 8 mg/kg); Weller et al; cited from earlier work"}, "[8]": {"settings": "adults n = 12 (24–48 yrs), cited from earlier work"}, "HIV": {"system": "HIV", "settings": "8 mg/kg twice daily with AZT or 3TC; previously untreated children; cited from earlier work"}},
  "note": "Read-outs that look alike come from different tables or passages of the source.",
  "data": [
    {"smiles": "Nc1nc(NC2CC2)c2ncn([C@H]3C=C[C@@H](CO)C3)c2n1", "note": "[ABC, Abacavir]", "values": [
      {"measurement": "Intersubject variation of CL/F referenced to body weight", "setting": "[1]; all subjects", "result": "more than 8 fold"},
      {"measurement": "share of the total AUC in the period after 8 hours", "setting": "[1]; all subjects, estimated", "result": "< 3", "unit": "%"},
      {"measurement": "Tmax", "setting": "[1]; both, human, plasma, po, 8 mg/kg", "result": 1, "unit": "h"},
      {"measurement": "AUC", "setting": "[2]; recommended dose 300 mg twice daily", "result": "5 to 6", "unit": "µg·h/mL"},
      {"measurement": "AUC", "setting": "[2]; single-dose studies, 600 mg", "result": "11 to 16", "unit": "µg·h/mL"},
      {"measurement": "mean CL/F", "setting": "[3]", "result": 15.8, "unit": "mL/min per kg"},
      {"measurement": "AUC", "setting": "[4]; single dose 4 mg/kg", "result": 2.8, "unit": "µg·h/mL"},
      {"measurement": "CL/F", "setting": "[4]; single dose 4 mg/kg", "result": 27.4, "unit": "mL/min per kg"},
      {"measurement": "Cmax", "setting": "[4]; single dose 4 mg/kg", "result": 1.7, "unit": "µg/mL"},
      {"measurement": "t½", "setting": "[4]; single dose 4 mg/kg", "result": 0.9, "unit": "h"},
      {"measurement": "AUC", "setting": "[4]; single dose 8 mg/kg", "result": 8.1, "unit": "µg·h/mL"},
      {"measurement": "CL/F", "setting": "[4]; single dose 8 mg/kg", "result": 18.9, "unit": "mL/min per kg"},
      {"measurement": "Cmax", "setting": "[4]; single dose 8 mg/kg", "result": 3.9, "unit": "µg/mL"},
      {"measurement": "t½", "setting": "[4]; single dose 8 mg/kg", "result": 1.1, "unit": "h"},
      {"measurement": "oral clearance, adjusted for body size, higher for children than adults", "setting": "[5]; po", "result": "approximately 2 times"},
      {"measurement": "systemic exposure (AUC) in children lower than adult values", "setting": "[5]", "result": "approximately 50%"},
      {"measurement": "substrate or inhibitor of the cytochrome P450 system", "setting": "cytochrome P450 system", "result": "not a substrate or inhibitor of the cytochrome P450 system"},
      {"measurement": "amount eliminated unchanged in the urine", "setting": "[6]", "result": "< 5", "unit": "%"},
      {"measurement": "mean CL/F", "setting": "[7]", "result": 11.5, "unit": "mL/min per kg"},
      {"measurement": "AUC", "setting": "[8]; single dose 4 mg/kg", "result": 6.0, "unit": "µg·h/mL"},
      {"measurement": "CL/F", "setting": "[8]; single dose 4 mg/kg", "result": 13.4, "unit": "mL/min per kg"},
      {"measurement": "Cmax", "setting": "[8]; single dose 4 mg/kg", "result": 2.9, "unit": "µg/mL"},
      {"measurement": "t½", "setting": "[8]; single dose 4 mg/kg", "result": 1.2, "unit": "h"},
      {"measurement": "CL/F", "setting": "[8]; single dose 8 mg/kg (600 mg)", "result": 10.2, "unit": "mL/min per kg"},
      {"measurement": "AUC", "setting": "[8]; single dose 8 mg/kg", "result": 15.7, "unit": "µg·h/mL"},
      {"measurement": "Cmax", "setting": "[8]; single dose 8 mg/kg", "result": 4.7, "unit": "µg/mL"},
      {"measurement": "t½", "setting": "[8]; single dose 8 mg/kg", "result": 1.7, "unit": "h"},
      {"measurement": "reduction in viral load versus AZT/3TC combination", "setting": "HIV", "result": "larger reduction in viral load"}
    ]}
  ]
}
